Assay results as given in ChEMBL document CHEMBL5303300, “EUbOPEN Chemogenomics Library - Multiplex” (2023).
Several values for one entry are separate records, joined by “and”; a condition that tells them apart may be missing. Equal values may be shown once.

Test system: Fibroblast
Experiment: Multiplex assay against human fibroblast
Format: toxicity, cell-based
Conditions: number of replicates 2
How it was run: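 Values for tubulin, mitochondrial-mass and membrane-permeability phenotypes are per cents of cells with healthy nuclei. These cells were identified by CellPathfinder machine-learning gating of live cells that had been stained at seeding with Hoechst33342, BioTracker Green Microtubule Cytoskeleton Dye, MitoTracker Red and Annexin V Alexa Fluor 680 and imaged on a CQ1 microscope at 37°C and 5% CO2 after compound addition. The gating first set Hoechst high-intensity objects apart from normal cells, then split normal cells into healthy, pyknosed or fragmented nuclei, and pyknosed cells into mitotic or apoptotic.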

[1] = 12 h, 1 µM, compound concentration 1 uM
[2] = 12 h, 10 µM, compound concentration 10 uM
[3] = 24 h, 1 µM, compound concentration 1 uM
[4] = 24 h, 10 µM, compound concentration 10 uM
[5] = 48 h, 1 µM, compound concentration 1 uM
[6] = 48 h, 10 µM, compound concentration 10 uM

Compound: CCN1C(=O)N(c2c(F)c(OC)cc(OC)c2F)Cc2cnc3[nH]c(CN4CCOCC4)cc3c21 [PEMIGATINIB]
- Population Apoptotic (%) [1]: 60% and 45%
- Population Fragmented Nuclei (%) [1]: 8%
- Population Healthy Nuclei (%) [1]: 75% and 58%
- Population Hoechst High Intensity Objects (%) [1]: 0%
- Population Membrane Permeable-Phenotype (%) [1]: 3% and 8%
- Population Mitochondria Different-Phenotype (%) [1]: 1%
- Population Mitotic Cells (%) [1]: 40% and 54%
- Population Normal (%) [1]: 99% and 100%
- Population Pyknosed Nuclei (%) [1]: 15% and 33%
- Population Tubulin-Different-Phenotype (%) [1]: 13% and 14%
- Total Cell Count [1]: 220 and 246
- Population Apoptotic (%) [2]: 57% and 38%
- Population Fragmented Nuclei (%) [2]: 12% and 20%
- Population Healthy Nuclei (%) [2]: 53% and 51%
- Population Hoechst High Intensity Objects (%) [2]: 0%
- Population Membrane Permeable-Phenotype (%) [2]: 8% and 12%
- Population Mitochondria Different-Phenotype (%) [2]: 1% and 4%
- Population Mitotic Cells (%) [2]: 42% and 61%
- Population Normal (%) [2]: 100%
- Population Pyknosed Nuclei (%) [2]: 33% and 28%
- Population Tubulin-Different-Phenotype (%) [2]: 37% and 26%
- Total Cell Count [2]: 134 and 190
- Population Apoptotic (%) [3]: 72% and 67%
- Population Fragmented Nuclei (%) [3]: 8% and 7%
- Population Healthy Nuclei (%) [3]: 76% and 61%
- Population Hoechst High Intensity Objects (%) [3]: 0%
- Population Membrane Permeable-Phenotype (%) [3]: 5% and 7%
- Population Mitochondria Different-Phenotype (%) [3]: 1% and 0%
- Population Mitotic Cells (%) [3]: 27% and 32%
- Population Normal (%) [3]: 99% and 100%
- Population Pyknosed Nuclei (%) [3]: 15% and 30%
- Population Tubulin-Different-Phenotype (%) [3]: 7% and 14%
- Total Cell Count [3]: 237 and 226
- Population Apoptotic (%) [4]: 69% and 46%
- Population Fragmented Nuclei (%) [4]: 16% and 20%
- Population Healthy Nuclei (%) [4]: 57% and 50%
- Population Hoechst High Intensity Objects (%) [4]: 0%
- Population Membrane Permeable-Phenotype (%) [4]: 3% and 5%
- Population Mitochondria Different-Phenotype (%) [4]: 3%
- Population Mitotic Cells (%) [4]: 30% and 53%
- Population Normal (%) [4]: 100%
- Population Pyknosed Nuclei (%) [4]: 26% and 28%
- Population Tubulin-Different-Phenotype (%) [4]: 29% and 11%
- Total Cell Count [4]: 136 and 182
- Population Apoptotic (%) [5]: 75% and 71%
- Population Fragmented Nuclei (%) [5]: 10%
- Population Healthy Nuclei (%) [5]: 76% and 60%
- Population Hoechst High Intensity Objects (%) [5]: 0%
- Population Membrane Permeable-Phenotype (%) [5]: 5% and 3%
- Population Mitochondria Different-Phenotype (%) [5]: 0%
- Population Mitotic Cells (%) [5]: 24% and 28%
- Population Normal (%) [5]: 99%
- Population Pyknosed Nuclei (%) [5]: 13% and 28%
- Population Tubulin-Different-Phenotype (%) [5]: 5% and 8%
- Total Cell Count [5]: 240 and 232
- Population Apoptotic (%) [6]: 81% and 83%
- Population Fragmented Nuclei (%) [6]: 17% and 25%
- Population Healthy Nuclei (%) [6]: 57% and 51%
- Population Hoechst High Intensity Objects (%) [6]: 0%
- Population Membrane Permeable-Phenotype (%) [6]: 5% and 8%
- Population Mitochondria Different-Phenotype (%) [6]: 1%
- Population Mitotic Cells (%) [6]: 18% and 16%
- Population Normal (%) [6]: 100%
- Population Pyknosed Nuclei (%) [6]: 25% and 22%
- Population Tubulin-Different-Phenotype (%) [6]: 25% and 18%
- Total Cell Count [6]: 128 and 166

Compound: COc1ccc(F)c(F)c1C(=O)c1cnc(NC2CCN(S(C)(=O)=O)CC2)nc1N [RG-547]
- Population Apoptotic (%) [1]: 48% and 56%
- Population Fragmented Nuclei (%) [1]: 5% and 8%
- Population Healthy Nuclei (%) [1]: 78% and 70%
- Population Hoechst High Intensity Objects (%) [1]: 0%
- Population Membrane Permeable-Phenotype (%) [1]: 2% and 5%
- Population Mitochondria Different-Phenotype (%) [1]: 0%
- Population Mitotic Cells (%) [1]: 51% and 43%
- Population Normal (%) [1]: 100%
- Population Pyknosed Nuclei (%) [1]: 15% and 20%
- Population Tubulin-Different-Phenotype (%) [1]: 2% and 9%
- Total Cell Count [1]: 173 and 188
- Population Apoptotic (%) [2]: 50% and 56%
- Population Fragmented Nuclei (%) [2]: 13% and 12%
- Population Healthy Nuclei (%) [2]: 73% and 72%
- Population Hoechst High Intensity Objects (%) [2]: 0%
- Population Membrane Permeable-Phenotype (%) [2]: 7% and 5%
- Population Mitochondria Different-Phenotype (%) [2]: 3% and 2%
- Population Mitotic Cells (%) [2]: 50% and 43%
- Population Normal (%) [2]: 99% and 100%
- Population Pyknosed Nuclei (%) [2]: 13% and 15%
- Population Tubulin-Different-Phenotype (%) [2]: 30% and 17%
- Total Cell Count [2]: 192 and 209
- Population Apoptotic (%) [3]: 57% and 67%
- Population Fragmented Nuclei (%) [3]: 9% and 10%
- Population Healthy Nuclei (%) [3]: 77% and 69%
- Population Hoechst High Intensity Objects (%) [3]: 0%
- Population Membrane Permeable-Phenotype (%) [3]: 4% and 5%
- Population Mitochondria Different-Phenotype (%) [3]: 1% and 0%
- Population Mitotic Cells (%) [3]: 42% and 32%
- Population Normal (%) [3]: 100%
- Population Pyknosed Nuclei (%) [3]: 13% and 20%
- Population Tubulin-Different-Phenotype (%) [3]: 7%
- Total Cell Count [3]: 196 and 184
- Population Apoptotic (%) [4]: 61% and 75%
- Population Fragmented Nuclei (%) [4]: 9% and 11%
- Population Healthy Nuclei (%) [4]: 72% and 74%
- Population Hoechst High Intensity Objects (%) [4]: 0%
- Population Membrane Permeable-Phenotype (%) [4]: 7% and 5%
- Population Mitochondria Different-Phenotype (%) [4]: 6% and 4%
- Population Mitotic Cells (%) [4]: 38% and 25%
- Population Normal (%) [4]: 100%
- Population Pyknosed Nuclei (%) [4]: 18% and 13%
- Population Tubulin-Different-Phenotype (%) [4]: 35% and 26%
- Total Cell Count [4]: 194 and 201
- Population Apoptotic (%) [5]: 44% and 71%
- Population Fragmented Nuclei (%) [5]: 20% and 11%
- Population Healthy Nuclei (%) [5]: 44% and 70%
- Population Hoechst High Intensity Objects (%) [5]: 3% and 0%
- Population Mitochondria Different-Phenotype (%) [5]: 9% and 0%
- Population Mitotic Cells (%) [5]: 55% and 28%
- Population Normal (%) [5]: 96% and 100%
- Population Pyknosed Nuclei (%) [5]: 36% and 17%
- Population Apoptotic (%) [6]: 84% and 68%
- Population Fragmented Nuclei (%) [6]: 8% and 11%
- Population Healthy Nuclei (%) [6]: 62%
- Population Hoechst High Intensity Objects (%) [6]: 0%
- Population Membrane Permeable-Phenotype (%) [6]: 17% and 18%
- Population Mitochondria Different-Phenotype (%) [6]: 2% and 6%
- Population Mitotic Cells (%) [6]: 15% and 31%
- Population Normal (%) [6]: 100%
- Population Pyknosed Nuclei (%) [6]: 28% and 25%
- Population Tubulin-Different-Phenotype (%) [6]: 43% and 38%
- Total Cell Count [6]: 179 and 184
